Assay results from ChEMBL document CHEMBL4689842, “EUbOPEN Chemogenomics Library wave 1” (2021).

Test system: U2OS
Test: Multiplex assay against U2OS
Assay type: toxicity, cell-based
Conditions: human
Method in brief: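 Live cells were stained at seeding with Hoechst33342, BioTracker Green Microtubule Cytoskeleton Dye, MitoTracker Red and Annexin V Alexa Fluor 680, then imaged on a CQ1 microscope at 37°C and 5% CO2 after compound addition. CellPathfinder machine-learning gating split cells into Hoechst high-intensity objects or normal cells. Normal cells were split into healthy, pyknosed or fragmented nuclei, and pyknosed cells into mitotic or apoptotic. Tubulin, mitochondrial-mass and membrane-permeability phenotypes are per cents of healthy-nucleus cells.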

[1] = 12 h, 1 µM, compound concentration 1 uM, replicate 1
[2] = 12 h, 1 µM, compound concentration 1 uM, replicate 2
[3] = 12 h, 10 µM, compound concentration 10 uM, replicate 1
[4] = 12 h, 10 µM, compound concentration 10 uM, replicate 2
[5] = 24 h, 1 µM, compound concentration 1 uM, replicate 1
[6] = 24 h, 1 µM, compound concentration 1 uM, replicate 2
[7] = 24 h, 10 µM, compound concentration 10 uM, replicate 1
[8] = 24 h, 10 µM, compound concentration 10 uM, replicate 2
[9] = 48 h, 1 µM, compound concentration 1 uM, replicate 1
[10] = 48 h, 1 µM, compound concentration 1 uM, replicate 2
[11] = 48 h, 10 µM, compound concentration 10 uM, replicate 1
[12] = 48 h, 10 µM, compound concentration 10 uM, replicate 2

O=C(Cc1ccc(-c2ccc(OCCN3CCOCC3)cc2)cn1)NCc1ccccc1 [TIRBANIBULIN]
Population Apoptotic (%) [1]: 52%
Population Fragmented Nuclei (%) [1]: 10%
Population Healthy Nuclei (%) [1]: 76%
Population Hoechst High Intensity Objects (%) [1]: 7%
Population Membrane Permeable-Phenotype (%) [1]: 8%
Population Mitochondria Different-Phenotype (%) [1]: 20%
Population Mitotic Cells (%) [1]: 47%
Population Normal (%) [1]: 92%
Population Pyknosed Nuclei (%) [1]: 12%
Population Tubulin-Different-Phenotype (%) [1]: 19%
Total Cell Count [1]: 172
Population Apoptotic (%) [2]: 0%
Population Fragmented Nuclei (%) [2]: 5%
Population Healthy Nuclei (%) [2]: 90%
Population Hoechst High Intensity Objects (%) [2]: 12%
Population Membrane Permeable-Phenotype (%) [2]: 9%
Population Mitochondria Different-Phenotype (%) [2]: 21%
Population Mitotic Cells (%) [2]: 100%
Population Normal (%) [2]: 87%
Population Pyknosed Nuclei (%) [2]: 4%
Population Tubulin-Different-Phenotype (%) [2]: 12%
Total Cell Count [2]: 108
Population Apoptotic (%) [3]: 21%
Population Fragmented Nuclei (%) [3]: 10%
Population Healthy Nuclei (%) [3]: 72%
Population Hoechst High Intensity Objects (%) [3]: 10%
Population Membrane Permeable-Phenotype (%) [3]: 8%
Population Mitochondria Different-Phenotype (%) [3]: 16%
Population Mitotic Cells (%) [3]: 78%
Population Normal (%) [3]: 89%
Population Pyknosed Nuclei (%) [3]: 16%
Population Tubulin-Different-Phenotype (%) [3]: 10%
Total Cell Count [3]: 169
Population Apoptotic (%) [4]: 50%
Population Fragmented Nuclei (%) [4]: 13%
Population Healthy Nuclei (%) [4]: 78%
Population Membrane Permeable-Phenotype (%) [4]: 4%
Population Mitochondria Different-Phenotype (%) [4]: 19%
Population Mitotic Cells (%) [4]: 50%
Population Pyknosed Nuclei (%) [4]: 7%
Population Tubulin-Different-Phenotype (%) [4]: 12%
Total Cell Count [4]: 81
Population Apoptotic (%) [5]: 34%
Population Fragmented Nuclei (%) [5]: 20%
Population Healthy Nuclei (%) [5]: 50%
Population Hoechst High Intensity Objects (%) [5]: 8%
Population Membrane Permeable-Phenotype (%) [5]: 9%
Population Mitochondria Different-Phenotype (%) [5]: 35%
Population Mitotic Cells (%) [5]: 65%
Population Normal (%) [5]: 91%
Population Pyknosed Nuclei (%) [5]: 29%
Population Tubulin-Different-Phenotype (%) [5]: 21%
Total Cell Count [5]: 227
Population Apoptotic (%) [6]: 61%
Population Fragmented Nuclei (%) [6]: 16%
Population Healthy Nuclei (%) [6]: 66%
Population Hoechst High Intensity Objects (%) [6]: 9%
Population Membrane Permeable-Phenotype (%) [6]: 6%
Population Mitochondria Different-Phenotype (%) [6]: 44%
Population Mitotic Cells (%) [6]: 38%
Population Normal (%) [6]: 90%
Population Pyknosed Nuclei (%) [6]: 17%
Population Tubulin-Different-Phenotype (%) [6]: 10%
Total Cell Count [6]: 155
Population Apoptotic (%) [7]: 34%
Population Fragmented Nuclei (%) [7]: 15%
Population Healthy Nuclei (%) [7]: 64%
Population Hoechst High Intensity Objects (%) [7]: 8%
Population Membrane Permeable-Phenotype (%) [7]: 8%
Population Mitochondria Different-Phenotype (%) [7]: 46%
Population Mitotic Cells (%) [7]: 65%
Population Normal (%) [7]: 91%
Population Pyknosed Nuclei (%) [7]: 20%
Population Tubulin-Different-Phenotype (%) [7]: 11%
Total Cell Count [7]: 160
Population Apoptotic (%) [8]: 66%
Population Fragmented Nuclei (%) [8]: 19%
Population Healthy Nuclei (%) [8]: 57%
Population Hoechst High Intensity Objects (%) [8]: 10%
Population Membrane Permeable-Phenotype (%) [8]: 10%
Population Mitochondria Different-Phenotype (%) [8]: 40%
Population Mitotic Cells (%) [8]: 33%
Population Normal (%) [8]: 89%
Population Pyknosed Nuclei (%) [8]: 23%
Population Tubulin-Different-Phenotype (%) [8]: 13%
Total Cell Count [8]: 82
Population Apoptotic (%) [9]: 67%
Population Fragmented Nuclei (%) [9]: 24%
Population Healthy Nuclei (%) [9]: 40%
Population Hoechst High Intensity Objects (%) [9]: 9%
Population Membrane Permeable-Phenotype (%) [9]: 7%
Population Mitochondria Different-Phenotype (%) [9]: 39%
Population Mitotic Cells (%) [9]: 32%
Population Normal (%) [9]: 90%
Population Pyknosed Nuclei (%) [9]: 35%
Population Tubulin-Different-Phenotype (%) [9]: 25%
Total Cell Count [9]: 340
Population Apoptotic (%) [10]: 75%
Population Fragmented Nuclei (%) [10]: 22%
Population Healthy Nuclei (%) [10]: 45%
Population Hoechst High Intensity Objects (%) [10]: 11%
Population Membrane Permeable-Phenotype (%) [10]: 29%
Population Mitochondria Different-Phenotype (%) [10]: 64%
Population Mitotic Cells (%) [10]: 25%
Population Normal (%) [10]: 88%
Population Pyknosed Nuclei (%) [10]: 32%
Population Tubulin-Different-Phenotype (%) [10]: 35%
Total Cell Count [10]: 239
Population Apoptotic (%) [11]: 64%
Population Fragmented Nuclei (%) [11]: 24%
Population Healthy Nuclei (%) [11]: 32%
Population Hoechst High Intensity Objects (%) [11]: 10%
Population Membrane Permeable-Phenotype (%) [11]: 15%
Population Mitochondria Different-Phenotype (%) [11]: 63%
Population Mitotic Cells (%) [11]: 35%
Population Normal (%) [11]: 89%
Population Pyknosed Nuclei (%) [11]: 43%
Population Tubulin-Different-Phenotype (%) [11]: 22%
Total Cell Count [11]: 174
Population Apoptotic (%) [12]: 70%
Population Fragmented Nuclei (%) [12]: 23%
Population Healthy Nuclei (%) [12]: 45%
Population Hoechst High Intensity Objects (%) [12]: 11%
Population Membrane Permeable-Phenotype (%) [12]: 44%
Population Mitochondria Different-Phenotype (%) [12]: 68%
Population Mitotic Cells (%) [12]: 29%
Population Normal (%) [12]: 88%
Population Pyknosed Nuclei (%) [12]: 30%
Population Tubulin-Different-Phenotype (%) [12]: 36%
Total Cell Count [12]: 85

COc1cc2ncnc(Nc3ccc(F)c(Cl)c3)c2cc1NC(=O)/C=C/CN1CCCCC1 [DACOMITINIB ANHYDROUS]
Population Apoptotic (%) [1]: 5%
Population Fragmented Nuclei (%) [1]: 6%
Population Healthy Nuclei (%) [1]: 84%
Population Hoechst High Intensity Objects (%) [1]: 6%
Population Membrane Permeable-Phenotype (%) [1]: 72%
Population Mitochondria Different-Phenotype (%) [1]: 3%
Population Mitotic Cells (%) [1]: 94%
Population Normal (%) [1]: 93%
Population Pyknosed Nuclei (%) [1]: 8%
Population Tubulin-Different-Phenotype (%) [1]: 45%
Total Cell Count [1]: 197
Population Apoptotic (%) [2]: 60%
Population Fragmented Nuclei (%) [2]: 11%
Population Hoechst High Intensity Objects (%) [2]: 8%
Population Membrane Permeable-Phenotype (%) [2]: 24%
Population Mitochondria Different-Phenotype (%) [2]: 32%
Population Mitotic Cells (%) [2]: 40%
Population Normal (%) [2]: 91%
Population Pyknosed Nuclei (%) [2]: 4%
Population Tubulin-Different-Phenotype (%) [2]: 69%
Total Cell Count [2]: 127
Population Apoptotic (%) [3]: 0%
Population Fragmented Nuclei (%) [3]: 3%
Population Healthy Nuclei (%) [3]: 92%
Population Hoechst High Intensity Objects (%) [3]: 3%
Population Membrane Permeable-Phenotype (%) [3]: 31%
Population Mitochondria Different-Phenotype (%) [3]: 7%
Population Mitotic Cells (%) [3]: 100%
Population Normal (%) [3]: 96%
Population Pyknosed Nuclei (%) [3]: 4%
Population Tubulin-Different-Phenotype (%) [3]: 15%
Total Cell Count [3]: 182
Population Fragmented Nuclei (%) [4]: 14%
Population Healthy Nuclei (%) [4]: 82%
Population Hoechst High Intensity Objects (%) [4]: 10%
Population Membrane Permeable-Phenotype (%) [4]: 10%
Population Mitochondria Different-Phenotype (%) [4]: 17%
Population Normal (%) [4]: 89%
Population Pyknosed Nuclei (%) [4]: 2%
Population Tubulin-Different-Phenotype (%) [4]: 18%
Total Cell Count [4]: 118
Population Apoptotic (%) [5]: 46%
Population Fragmented Nuclei (%) [5]: 9%
Population Healthy Nuclei (%) [5]: 81%
Population Hoechst High Intensity Objects (%) [5]: 5%
Population Membrane Permeable-Phenotype (%) [5]: 65%
Population Mitochondria Different-Phenotype (%) [5]: 5%
Population Mitotic Cells (%) [5]: 53%
Population Normal (%) [5]: 94%
Population Pyknosed Nuclei (%) [5]: 9%
Population Tubulin-Different-Phenotype (%) [5]: 39%
Total Cell Count [5]: 262
Population Apoptotic (%) [6]: 75%
Population Fragmented Nuclei (%) [6]: 14%
Population Healthy Nuclei (%) [6]: 78%
Population Membrane Permeable-Phenotype (%) [6]: 11%
Population Mitochondria Different-Phenotype (%) [6]: 50%
Population Mitotic Cells (%) [6]: 25%
Population Pyknosed Nuclei (%) [6]: 7%
Population Tubulin-Different-Phenotype (%) [6]: 58%
Total Cell Count [6]: 158
Population Apoptotic (%) [7]: 40%
Population Fragmented Nuclei (%) [7]: 5%
Population Healthy Nuclei (%) [7]: 86%
Population Hoechst High Intensity Objects (%) [7]: 2%
Population Membrane Permeable-Phenotype (%) [7]: 15%
Population Mitochondria Different-Phenotype (%) [7]: 10%
Population Mitotic Cells (%) [7]: 59%
Population Normal (%) [7]: 97%
Population Pyknosed Nuclei (%) [7]: 8%
Population Tubulin-Different-Phenotype (%) [7]: 14%
Total Cell Count [7]: 184
Population Apoptotic (%) [8]: 50%
Population Fragmented Nuclei (%) [8]: 6%
Population Healthy Nuclei (%) [8]: 87%
Population Hoechst High Intensity Objects (%) [8]: 9%
Population Membrane Permeable-Phenotype (%) [8]: 18%
Population Mitochondria Different-Phenotype (%) [8]: 24%
Population Mitotic Cells (%) [8]: 50%
Population Normal (%) [8]: 90%
Population Pyknosed Nuclei (%) [8]: 5%
Population Tubulin-Different-Phenotype (%) [8]: 22%
Total Cell Count [8]: 114
